pIC50: −log10 of the molar value.
How the values were obtained:
[1] = target: T1, Ribosomal protein S6 kinase alpha-3 (Homo sapiens, UniProt P51812); experiment: Inhibition of RSK2 (unknown origin) using AKRRRLSSLRA as substrate at 10 uM after 60 mins by fluorescence assay relative to control
[2] = test system: PC-3; experiment: Cytotoxicity against human PC3 cells assessed as growth inhibition at 100 uM after 48 hrs by MTT assay relative to control; type: functional; settings: PC-3, 48 h, read-out: GI
Procedure, shortened: (§1)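 Single-concentration screen at 100 µM by 48 h MTT. MCF-7 cells were grown in DMEM plus 10% FBS and PC 3 cells in F-12K, 5 × 10^3 cells per well. After 4 h with MTT at 37 °C, formazan was dissolved in DMSO and absorbance read at 570 nm. Percent inhibition is reported.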

[3] = target: T1, Ribosomal protein S6 kinase alpha-3; experiment: Inhibition of RSK2 (unknown origin) using AKRRRLSSLRA as substrate after 60 mins by fluorescence assay
[4] = test system: MCF7; experiment: Cytotoxicity against human MCF7 cells assessed as growth inhibition at 100 uM after 48 hrs by MTT assay relative to control; type: functional; settings: MCF7, 48 h, read-out: GI; procedure, shortened: as §1
[5] = test system: PC-3; experiment: Cytotoxicity against human PC3 cells assessed as growth inhibition after 48 hrs by MTT assay; type: functional, cell-based; settings: PC-3, 48 h
Procedure, shortened: (§2)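 MCF-7 cells grown in DMEM plus 10% FBS and PC 3 cells in F-12K, both seeded at 5 × 10^3 per well. Cells were exposed to compounds at various concentrations for 48 h. MTT was then added for 4 h at 37 °C in 5% CO2, formazan was dissolved in DMSO, and absorbance was read at 570 nm. IC50 was taken from inhibition curves of three independent experiments and measured only where inhibition at 100 µM exceeded 50%.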

[6] = test system: MCF7; experiment: Cytotoxicity against human MCF7 cells assessed as growth inhibition after 48 hrs by MTT assay; type: functional, cell-based; settings: MCF7, 48 h; procedure, shortened: as §2
[7] = target: T1, Ribosomal protein S6 kinase alpha-3; experiment: Inhibition of RSK2 (unknown origin)

T1 sequence (P51812 whole entry): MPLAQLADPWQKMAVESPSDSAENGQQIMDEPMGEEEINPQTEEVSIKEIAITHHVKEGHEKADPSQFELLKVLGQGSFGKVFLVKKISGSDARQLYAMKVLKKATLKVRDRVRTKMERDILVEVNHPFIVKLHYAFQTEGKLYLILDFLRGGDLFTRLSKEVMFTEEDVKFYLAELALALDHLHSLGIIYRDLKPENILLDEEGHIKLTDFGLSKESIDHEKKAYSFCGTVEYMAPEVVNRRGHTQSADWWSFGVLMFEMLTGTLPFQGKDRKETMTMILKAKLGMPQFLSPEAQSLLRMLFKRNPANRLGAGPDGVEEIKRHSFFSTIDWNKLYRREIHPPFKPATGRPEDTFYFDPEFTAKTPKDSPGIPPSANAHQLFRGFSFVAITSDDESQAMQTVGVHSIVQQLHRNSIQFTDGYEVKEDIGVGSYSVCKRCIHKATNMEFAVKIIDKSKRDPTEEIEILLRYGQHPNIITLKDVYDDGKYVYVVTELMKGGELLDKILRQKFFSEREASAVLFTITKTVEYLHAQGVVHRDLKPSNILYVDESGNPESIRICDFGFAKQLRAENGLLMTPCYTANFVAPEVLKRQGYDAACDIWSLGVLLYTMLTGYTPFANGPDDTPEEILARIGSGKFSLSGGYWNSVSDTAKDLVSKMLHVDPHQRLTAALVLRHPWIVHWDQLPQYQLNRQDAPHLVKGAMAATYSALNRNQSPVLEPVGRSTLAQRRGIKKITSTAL

Row | SMILES | inhibition [1] | further results
1 | CCc1ccc2c(c1)/C(=N\NC(=O)CSc1ccc(Cl)cc1)C(=O)N2 | < 10% | 
2 | O=C1Nc2ccc(Cl)cc2/C1=C/c1c[nH]nc1-c1ccc(Cl)cc1 | < 10% | 
3 | O=C1Nc2ccc(Br)cc2/C1=N/NC(=O)c1ccco1 | 11.5% | 
4 | O=C1Nc2ccc(F)cc2/C1=C/c1c[nH]nc1-c1ccc(F)cc1 | < 10% | 
5 | O=C1Nc2ccc(Cl)cc2/C1=C/c1ccc(-c2ccccc2Cl)o1 | 32.1% | 
6 | O=C1Nc2ccc(F)cc2/C1=C/c1ccc(-c2cccc(Br)c2)o1 | 26.3% | 
7 | N=C1NC(=O)/C(=C2/C(=O)Nc3cc(Cl)ccc32)S1 | 18.4% | 
8 | O=C1Nc2ccccc2/C1=N/N=C1\CCCc2c1[nH]c1ccc(Cl)cc21 | < 10% | 
9 | O=C1Nc2ccccc2/C1=C/c1c[nH]nc1-c1ccc(F)cc1 | 38.6% | 
10 | O=C1Nc2ccc(Br)cc2/C1=C/c1ccc(-c2ccccc2Cl)o1 | 22.3% | 
11 | COc1ccc2c(c1)/C(=C\c1ccco1)C(=O)N2 | 25.6% | 
12 | CCc1cccc2c1NC(=O)/C2=C1\SC(=S)NC1=O | 50.1% | inhibition of growth at 100 µM [2]: 40.9%; pIC50 [3]: 4.77; inhibition of growth at 100 µM [4]: 16%
13 | O=C1Nc2ccc(Cl)cc2/C1=C/c1c[nH]nc1-c1ccc(F)cc1 | 44.5% | 
14 | CC(=O)NN1C(=O)/C(=C2/C(=O)Nc3ccc(C)cc32)SC1=S | 41.1% | 
15 | O=C1Nc2ccccc2/C1=C/c1ccc(-c2cccc(Br)c2)o1 | 21.9% | 
16 | NC(=O)c1ccc(/N=C2/C(=O)Nc3ccccc32)cc1 | < 10% | 
17 | O=C1Nc2ccccc2/C1=C/c1ccc(-c2c(Cl)cc(C(F)(F)F)cc2Cl)o1 | < 10% | 
18 | O=C1Nc2ccc([N+](=O)[O-])cc2/C1=C\c1ccco1 | 29.8% | 
19 | O=C1Nc2ccc(Br)cc2/C1=C\c1ccco1 | 87.3% | pIC50 [5]: 4.77; pIC50 [6]: 5.01; pIC50 [3]: 5.82
20 | O=C1Nc2ccc(F)cc2/C1=C/c1c[nH]nc1-c1ccccc1 | 78.4% | inhibition of growth at 100 µM [2]: < 10%; pIC50 [3]: 5.07; inhibition of growth at 100 µM [4]: < 10%

Row | SMILES | inhibition [1] | further results
21 | Nc1ccc2c(c1)/C(=C\c1ccco1)C(=O)N2 | 100% | pIC50 [6]: 4.81; inhibition of growth at 100 µM [2]: < 10%; pIC50 [3]: 5.60
22 | O=C1Nc2ccc(Br)cc2/C1=C/c1ccc(-c2cccc(Br)c2)o1 | < 10% | 
23 | Cc1ccc(N/N=C2/C(=O)Nc3ccc(F)cc32)cc1 | 30.1% | 
24 | O=C1Nc2ccc(Br)cc2/C1=C/c1c[nH]nc1-c1ccccc1 | 33.6% | 
25 | O=C1Nc2ccccc2/C1=C/c1ccc(CN2C(=O)c3ccccc3C2=O)o1 | 16.5% | 
26 | O=C1Nc2ccc(Cl)cc2/C1=C/c1c[nH]nc1-c1ccccc1 | 33.2% | 
27 | O=C1Nc2ccccc2/C1=C/c1c[nH]nc1-c1ccccc1 | 79.5% | pIC50 [5]: 5.21; pIC50 [6]: 5.07; pIC50 [3]: 5.57
28 | O=C1Nc2ccc(F)cc2/C1=C/c1ccc(-c2ccccc2Cl)o1 | 17.1% | 
29 | Cc1c(Cl)ccc2c1NC(=O)/C2=C1\SC(=S)NC1=O | 39.6% | 
30 | O=C1Nc2ccc(Cl)cc2/C1=C1/S/C(=N\c2ccccc2)N(c2ccccc2)C1=O | < 10% | 
31 | O=C1Nc2ccc(Cl)cc2/C1=C\c1ccco1 | 84.8% | pIC50 [5]: 4.62; pIC50 [6]: 4.83; pIC50 [3]: 5.69
32 | O=C1Nc2ccc(Br)cc2/C1=C/c1c[nH]nc1-c1ccc(F)cc1 | < 10% | 
33 | COc1ccc(-n2c(/C=C3\C(=O)Nc4ccccc43)nc3ccc(I)cc3c2=O)cc1 | 13.4% | 
34 | Cn1cc(C2=C(c3cn(CCCSC(=N)N)c4ccccc34)C(=O)NC2=O)c2ccccc21 [BISINDOLYLMALEIMIDE IX] |  | pIC50 [5]: 5.76
35 | O=C1Nc2ccccc2/C1=C/c1ccc(-c2ccccc2Cl)o1 | 16.8% | 
36 | Cc1cccc2c1NC(=O)/C2=C1\SC(=S)NC1=O | 92.4% | inhibition of growth at 100 µM [2]: < 10%; pIC50 [3]: 5.77; inhibition of growth at 100 µM [4]: 41.5%
37 | O=C1Nc2ccc(Br)cc2/C1=N/NC(=O)c1ccc2c(c1)OCO2 | < 10% | 
38 | CCn1c(/C=C2\C(=O)Nc3ccccc32)nc2ccccc2c1=O | < 10% | 
39 | O=C1Nc2ccc(Cl)cc2/C1=C/c1ccc(-c2cccc(Br)c2)o1 | < 10% | 
40 | O=C1Nc2ccccc2/C1=C/c1ccco1 | 69.6% | pIC50 [6]: 4.52; inhibition of growth at 100 µM [2]: < 10%; pIC50 [3]: 5.46; pIC50 [7]: 5.11
